The source made the active and inactive calls. No cut-off for these calls is given here.
How the values were obtained:
HeLa = test: Antiproliferative activity against human HeLa cells after 72 hrs by MTT test; format: functional, cell-based
In short: (§1)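 Cells grown as monolayers in DMEM with 10% FBS, 2 mM L-glutamine, penicillin and streptomycin at 37 °C, 5% CO2. Seeded on day 0 at 1 · 10⁴/mL (HeLa, Hep-2, MiaPaCa-2, SW620), 2 · 10⁴/mL (MCF-7) or 3 · 10⁴/mL (WI 38). Five dilutions (10^-8 to 5 · 10^-6 mol/l), 72 h, MTT read-out. Quadruplicate, three experiments. IC50 by linear regression of percentage growth.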

WI-38 = test: Antiproliferative activity against human WI38 cells after 72 hrs by MTT test; format: functional, cell-based; settings: WI-38, 72 h; in short: as §1
SW-620 = test: Antiproliferative activity against human SW620 cells after 72 hrs by MTT test; format: functional, cell-based; settings: SW-620, 72 h; in short: as §1
MCF7 = test: Antiproliferative activity against human MCF7 cells after 72 hrs by MTT test; format: functional, cell-based; settings: MCF7, 72 h; in short: as §1
MIA PaCa-2 = test: Antiproliferative activity against human MiaPaCa2 cells after 72 hrs by MTT test; format: functional, cell-based; settings: MIA PaCa-2, 72 h; in short: as §1
HEp-2 = test: Antiproliferative activity against human Hep2 cells after 72 hrs by MTT test; format: functional, cell-based; settings: HEp-2, 72 h; in short: as §1
DNA = test: Binding affinity to calf thymus DNA in aqueous solution at pH 7.0 by thermal denaturation; format: nucleic-acid assay; settings: Bos taurus
In short: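 ct-DNA in sodium cacodylate buffer, pH 7.0, I = 0.05 mol dm^-3, concentration taken as phosphate. Compound added at r[compd]/[ct-DNA] = 0.3. Melting followed by absorbance at 260 nm, with ligand absorbance subtracted and curves normalized. Tm taken as the transition midpoint (first derivative or tangent method). ΔTm = Tm(complex) − Tm(free DNA), averaged over at least two runs.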

| IC50 (HeLa) [nM] | IC50 (SW-620) [nM] | IC50 (MCF7) [nM] | IC50 (MIA PaCa-2) [nM] | Activity (DNA) | SMILES | IC50 (WI-38) [nM] | IC50 (HEp-2) [nM] |
| --- | --- | --- | --- | --- | --- | --- | --- |
| 1500 | 2000 | 4000 | 2400 | inactive | Oc1ccccc1/C=N/NC(=S)Nc1ccccc1 | 1300 | 2400 |
| ≥ 5000 | > 5000 | ≥ 5000 | > 5000 | inactive | NC(=S)N/N=C/c1ccccc1O | ≥ 5000 | ≥ 5000 |
| 2000 | 3000 | 400 | > 5000 |  | CCN(CC)c1ccc(/C=N/NC(N)=S)c(O)c1 | 200 | 900 |
| 200 | 4700 | > 5000 | > 5000 |  | NC(=S)N/N=C/c1c(O)ccc2ccccc12 | ≥ 5000 | 200 |
| 1700 | 1600 | 3000 | 2500 |  | COc1cccc(/C=N/NC(=S)Nc2ccccc2)c1O | 1400 | 1600 |
| 700 | 600 | 1200 | 200 | inactive | CCN(CC)c1ccc(/C=N/NC(=S)Nc2ccccc2)c(O)c1 | 300 | 300 |

— ChEMBL document CHEMBL1157178, “Novel thiosemicarbazone derivatives as potential antitumor agents: Synthesis, physicochemical and structural properties, DNA interactions and antiproliferative activity” (Bioorg Med Chem, 2008)
